Compound activity as filed in PubChem BioAssay.
APP 5'UTR act = APP 5'UTR luciferase reporter activation | SH-SY5Y APP 5'UTR luciferase reporter, luminescence; zero percent = DMSO vehicle wells | activation, % at 2 µM | hit rate 1% among 190,000;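 active = activation above a set limit, based on mean plus 3 SD of controls, cut at about 140% in these data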
STAT1 inh = inhibitors of IFN-gamma induced STAT1 signaling. hit rate 0.35% among 200,000. inhibition, % at 5.5 µM. NIH 3T3 STAT1-luciferase reporter, luminescence;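 active = inhibition above a set limit, the mean inhibition across all tested compounds plus 3 SD, cut at about 34% in these data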
STAT1 act-1 = increases IFN-gamma driven STAT1 reporter signal | activation (% of control), % at 5.5 µM | AID 932 | NIH 3T3 STAT1-luciferase reporter, luminescence; 100% = IFN-gamma alone, no compound | hit rate 2.6% among 200,000;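 active = activation above the screen-wide mean activation plus 3 SD, cut at about 130% in these data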
NF-kB expr up = NF-kB expression increase, human neuronal cells | NF-kB reporter expression; stronger effect = higher value | fold change at 12.5 µM | hit rate 1.6% among 190,000; in the data active = fold change above about 3.3
STAT3 inh-1 = STAT3 signaling inhibition; U3A cells, IL-6 STAT3-luciferase reporter, luminescence; host cell line lacks STAT1; inhibition, % at 5.5 µM; hit rate 0.89% among 190,000;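 active = inhibition above the mean inhibition across all screened compounds plus 3 SD, cut at about 44% in these data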
STAT3 act-1 = activators of IL-6 induced STAT3 signaling; AID 871; U3A cells, IL-6 STAT3-luciferase reporter, luminescence; 100% = signal with IL-6 EC80 alone; hit rate 0.91% among 190,000; activation (% of control), % at 5.6 µM;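 active = activation above the screen-wide mean of compound activation plus 3 SD, cut at about 130% in these data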
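Test system: human U3A cells carrying STAT3-luciferase construct; control set: IL-6-only wells as 100% reference; timing: compound pre-incubation 1 h before IL-6, then 6 h stimulation at 37 °C; also added: IL-6 stimulus at 33 ng/mL final; evaluation: % activation versus median of IL-6-stimulated wells; detection: reporter luminescence signal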
STAT3 inh-2 = confirmation of STAT3 signaling inhibitors. shares compounds with STAT3 inh-1. U3A cells, IL-6 STAT3 luciferase reporter, luminescence; cell line lacks STAT1. inhibition, % at 5.7 µM. hit rate 45% among 1,200;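 active = inhibition above the hit cutoff computed for the primary STAT3 screen, cut at about 44% in these data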
NFkB inh 2 = counter-screen for STAT3 inhibitors: NF-kappaB inhibition; shares compounds with STAT3 inh-1; HEK293T NF-kB luciferase reporter, TNF-alpha induced; inhibition, % at 5.7 µM; hit rate 36% among 1,200; AID 1308;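 active = inhibition above the mean of solvent-only control wells plus 3 SD, cutoff set per campaign, cut at about 13% in these data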
STAT1 inh STAT3c = STAT1 inhibition in STAT3 inhibitor counter-screen | shares compounds with STAT3 inh-1 | NIH 3T3 STAT1-luciferase reporter, IFN-gamma induced, luminescence | inhibition, % at 5.7 µM | hit rate 27% among 1,200;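 active = inhibition above the mean plus 3 SD of solvent-only control wells, limit set per screening run, cut at about 16% in these data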
STAT3 act-2 = confirmation of STAT3 signaling activators; shares compounds with STAT3 act-1; U3A STAT3-luciferase reporter, IL-6 potentiation, luminescence; U3A cells lack STAT1; 100 means same as IL-6 alone; potentiation (% of control), % at 5.7 µM; hit rate 64% among 1,200;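 active = percent activation of the STAT3 luciferase reporter above a set limit taken from the earlier primary screen, cut at about 130% in these data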
NFkB act 2 = NF-kappaB activation in STAT3 activator counter-screen. shares compounds with STAT3 act-1. human cells, NF-kappaB reporter activation. activation (% of control), % at 5.7 µM. hit rate 11% among 1,200; in the data active = activation above about 120%;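 note: reporter induced by TNF-alpha stimulation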
STAT1 act-2 = activates STAT1, counter-screen to STAT3 activators. shares compounds with STAT3 act-1. NIH 3T3 STAT1-luciferase reporter, IFN-gamma, luminescence. activation (% of control), % at 5.7 µM. hit rate 13% among 1,200;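 active = activation above the solvent-only control well mean plus 3 SD, set per screening run, cut at about 120% in these data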
STAT1 activ conf = STAT1 activation, confirmation assay | shares compounds with STAT1 act-1 | NIH 3T3 STAT1-luciferase reporter, IFN-gamma potentiation, luminescence; 100% = IFN-gamma EC80 alone, no compound | hit rate 97% among 1,200 | activation (% of control), % at 5.7 µM;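 active = activation above a set limit carried over from the earlier primary STAT1 screen, cut at about 140% in these data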
NFkB act = activates NF-kappaB, counter-screen to STAT1 activators; HEK293T NF-kB luciferase reporter, TNF-alpha stimulated, luminescence; 100% = TNF-alpha with vehicle only; shares compounds with STAT1 act-1; activation (% of control), % at 5.7 µM; AID 1306; hit rate 43% among 1,200;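 active = activation above the mean of solvent-only control wells plus 3 SD, set per campaign, cut at about 130% in these data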;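 note: TNF-alpha given at a submaximal dose yielding about 80% of full reporter signal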
STAT3 act 2 = counter-screen for STAT1 activators: human STAT3 activation; hit rate 46% among 1,200; activation (% of control), % at 5.7 µM; shares compounds with STAT1 act-1; AID 1316; U3A cells STAT3-luciferase reporter, IL-6, luminescence; cells lack STAT1; 100 = IL-6 alone, no compound effect;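 active = activation above the solvent-only control well mean plus 3 SD, set per plate batch, cut at about 110% in these data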;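 note: higher means more STAT3 reporter activation so hits are non-selective activators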
Numbers stand for hits; n = inactive; x = not tested or not shown. Shown are actives, neighbours in structure and some others; about 5.1% of the full set was active somewhere.

SMILES	APP 5'UTR act	STAT1 inh	STAT1 act-1	NF-kB expr up	STAT3 inh-1	STAT3 act-1	STAT3 inh-2	NFkB inh 2	STAT1 inh STAT3c	others
c1ccc2c(CN3CCCCCC3)c[nH]c2c1	n	n	n	n	n	n	x	x	x
CN(C)C(=O)Oc1ccc(OCc2nc3ccccc3[nH]2)cc1	n	n	n	n	58	n	n	n	n
Cn1nc(-c2ccc(OCC(=O)N3CCN(Cc4ccccc4)CC3)cc2)c2ccccc2c1=O	n	n	n	n	60	n	49	20	17
CCCCn1c(=O)c(C(=O)Nc2ccsc2C(=O)OC)c(O)c2ccccc21	n	n	n	n	n	145	x	x	x	STAT3 act-2=165;NFkB act 2=n;STAT1 act-2=n
COc1ccc(/C=C2/C(=O)NC(=O)N(c3ccc(C)c(C)c3)C2=O)cc1CN1C(=O)c2ccccc2C1=O	n	n	n	n	n	n	x	x	x
CC(C)(C)n1cc(C(=O)c2ccc3ccccc3c2O)cn1	212	n	n	n	65	n	n	n	n
O=c1[nH]c(=O)n(CCC2=CCCCC2)c(O)c1/C=N/Nc1ccccc1	n	n	n	n	n	n	x	x	x
Cn1cccc1CN1CCN(C(=O)COc2ccccc2)CC1	n	n	n	n	n	n	x	x	x
O=c1[nH]c(=O)n(CCC2=CCCCC2)c(O)c1C=NC1CCN(Cc2ccccc2)CC1	n	n	n	n	62	n	69	30	n
CCC(=NCc1ccc2c(c1)OCO2)c1c(O)n(C2CCCCC2)c(=O)[nH]c1=O	n	n	n	n	n	n	x	x	x
CC(C)n1c(=O)c(C=Nc2cccc([N+](=O)[O-])c2)c(O)n(CCc2ccccc2)c1=O	n	n	n	n	n	137	x	x	x	STAT3 act-2=139;NFkB act 2=n;STAT1 act-2=n
CC(=O)NC1C(OC(=O)Cc2ccccc2)OC(COC(C)=O)C(OC(C)=O)C1OC(C)=O (stereo not drawn)	n	n	n	n	n	n	x	x	x
Cn1c(=O)c2c(ncn2CCCl)n(C)c1=O	n	n	n	n	n	n	x	x	x
CN[C@H]1C[C@H]2O[C@@](C)([C@H]1OC)n1c3ccccc3c3c4c(c5c6ccccc6n2c5c31)C(=O)NC4	n	n	n	n	104	n	105	96	26
CC(=O)c1ccc2c(c1)OCO2	n	n	n	n	n	n	x	x	x
C[C@H]1O[C@@H](O[C@H]2[C@@H](O)C[C@H](O[C@H]3[C@@H](O)C[C@H](O[C@H]4CC[C@@]5(C)[C@H](CC[C@@H]6[C@@H]5CC[C@]5(C)[C@@H](C7=CC(=O)OC7)CC[C@]65O)C4)O[C@@H]3C)O[C@@H]2C)C[C@H](O)[C@@H]1O	n	n	n	n	83	n	81	n	n
O=[N+]([O-])c1ccc(N2CCNCC2)cc1NC1CC1	n	n	n	n	n	n	x	x	x
Nc1ccccc1C(=O)OCCOc1ccccc1	182	n	n	6.7	58	n	n	n	n
c1ccc2c(CNC3CCCCCC3)c[nH]c2c1	n	n	n	n	n	152	x	x	x	STAT3 act-2=139;NFkB act 2=n;STAT1 act-2=n
CCCCCn1c(=O)c(C(=O)NCc2ccncc2)c(O)c2ccccc21	n	n	n	n	n	n	x	x	x
CC1=NN(c2ccccc2)C(=O)/C1=C/c1c(O)[nH]c(=O)[nH]c1=O	n	n	n	n	n	143	x	x	x	STAT3 act-2=135;NFkB act 2=n;STAT1 act-2=n
CC1=NN(c2ccccc2)C(=O)C1/C=C1\C(=O)NC(=O)N(c2ccc(C)c(C)c2)C1=O (stereo not drawn)	n	n	n	n	n	162	x	x	x	STAT3 act-2=n;NFkB act 2=n;STAT1 act-2=n
CC(=O)OC1(c2ccccc2)CCN(C)C2CCCCC21 (stereo not drawn)	n	n	n	n	n	n	x	x	x
CN1C2CCC1/C(=C/c1ccccn1)C(=O)/C2=C\c1ccccn1	n	n	209	n	53	n	n	n	n	STAT1 activ conf=477;NFkB act=252;STAT3 act 2=n
O=c1c2ccccc2nc(/C=C/c2ccc([N+](=O)[O-])o2)n1-c1ccc(O)cc1	n	n	326	n	n	n	x	x	x	STAT1 activ conf=175;NFkB act=154;STAT3 act 2=n
SMILES	APP 5'UTR act	STAT1 inh	STAT1 act-1	NF-kB expr up	STAT3 inh-1	STAT3 act-1	STAT3 inh-2	NFkB inh 2	STAT1 inh STAT3c	others
CC1=NN(c2ccccc2)C(=O)C1/C=C1\C(=O)NC(=O)N(c2cc(C)cc(C)c2)C1=O (stereo not drawn)	n	n	n	n	n	159	x	x	x	STAT3 act-2=142;NFkB act 2=n;STAT1 act-2=n
CNC(=O)Oc1ccc(-c2cn3cc(Cl)ccc3n2)cc1	n	n	n	14	84	n	68	21	n
Cc1c(C(=O)N2CCC3(CC2)OCCO3)sc2ncnc(N3CCc4ccccc4C3)c12	n	n	n	n	n	n	x	x	x
Cc1c(C=O)c2ccccc2n1Cc1ccc(F)cc1	n	n	n	n	n	n	x	x	x
CCN(CC)CCNCc1nc2ccccc2c(=O)n1-c1ccc(F)cc1	n	n	n	n	n	n	x	x	x
O=C1N(CN2CCOCC2)c2ccccc2C1(O)c1c[nH]c2ccccc12 (stereo not drawn)	n	n	n	n	n	136	x	x	x	STAT3 act-2=n;NFkB act 2=n;STAT1 act-2=n
CN(C)C(=O)Oc1ccc(OC(=O)N(C)C)cc1	n	n	n	n	n	n	x	x	x
CC(=NCc1ccco1)c1c(O)n(C)c(=O)n(C)c1=O	n	n	n	n	n	n	x	x	x
